Cneo AK release: Cryptococcus neoformans lysis via adenylate kinase release; C. neoformans lysis, adenylate kinase release luminescence, 4 h; normalised: neutral wells 0, clomiphene wells 100; lysis activity, % at 15 µM; 360,000 tested, 0.2% active;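 active = mean lysis activity across replicates of at least 80%, whatever share of replicates individually reach that level; inactive = mean lysis activity below 80%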
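Assay system: log-phase C. neoformans yeast / Quantity: yeast cell density of 5 × 10^6 cells/mL / Medium: fresh YPD growth medium / Compound: single dose / Timing: static 4 h at 37 °C with compound, 1 h detection / Measured by: adenylate kinase release luminescence / Read-out: lysis from increased AK signal / Benchmarks: Clomiphene as positive lysis control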
C2C12 statin: protects C2C12 myotubes from simvastatin toxicity; ATP luminescence, 48 h; scaled: DMSO 0, geranylgeraniol control 100; rescue of ATP level, % at 7.49 µM; 330,000 tested, 0.78% active;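 active = mean ATP rescue above about 67%, or every replicate alone reaching that limit, limit read from the data, passing the limit was not always enough; inconclusive = no clear call, values can overlap the other calls; inactive = mean under the limit and some replicate under it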;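 note: myotubes were challenged with 10 µM simvastatin during compound exposure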
Xi reactivation: reactivates the inactive X chromosome in mouse fibroblasts | XiGFP mouse fibroblasts, % GFP-positive cells imaging, 3 d; cells co-treated with 5-aza-dC sensitizer; scaled so ellipticine positive control = 100% | activation, % at 7.58 µM | 360,000 tested, 0.055% active | AID 743238;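 active = mean normalized replicate activation at least 10% and every replicate at or above 10%; inconclusive = only one of the two criteria met; inactive = mean below 10% and not all replicates reach 10%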;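 note: 0% = median of on-plate neutral control wells and 100% = ellipticine 6 µM median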
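Material: XiGFP fibroblasts, SV40-immortalized. Buffer or medium: DMEM plus 5-aza-dC sensitizer. Compound: single concentration per compound, delivered by pin transfer. Times: 3 days compound exposure. Controls: ellipticine 6 µM.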
DENV2 CPE rescue: DENV2-induced cell death inhibition | DENV2-infected cells, cytopathic effect rescue, plate reader | CPE inhibition, % at 9.99 µM | 350,000 tested, 1.7% active | AID 651640; in the data active = CPE inhibition above about 20%, passing the limit was not always enough; inconclusive = no clear call, values can overlap the other calls; tested in BHK-21 cells;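 note: 0% = median of neutral control wells and 100% = median of positive control wells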
Numbers without * were called inactive; ? = inconclusive; nt = not tested or not shown; ! = repeats disagree. A selection: hits, their analogues and other compounds. The true share with any hit is near 2.1%.

SMILES	Cneo AK release	C2C12 statin	Xi reactivation	DENV2 CPE rescue
O=C1CCN(Cc2cccnc2)CCN1[C@H](CO)c1ccccc1	3	-1	0	-4
CCCCOc1ccc(C(=O)NCCOc2cccc(OC)c2)cc1	3	-1	0	53*
C[C@@H]1CCCCO[C@H](CN(C)Cc2ccccc2)[C@H](C)CN([C@@H](C)CO)C(=O)c2cc(NS(=O)(=O)c3cccs3)ccc2O1	86*	nt	0	nt
O=C(NCc1ccccc1)C1=C[C@@H](c2ccc3c(c2)OCO3)C[C@@H](OCc2ccc(CO)cc2)O1	0	5	0	22*!
CCCC/C=C/[C@H](c1ccccc1)[C@H](CO)Cc1cccnc1	5	-2	0	42*
O=[N+]([O-])c1ccccc1S(=O)(=O)Nc1ccc(S(=O)(=O)N2CCOCC2)cc1	0	7	0	31*
COc1ccc(NC(=O)Nc2ccc3c(c2)C(=O)N([C@H](C)CO)C[C@H](C)[C@H](CN(C)C(=O)NC(C)C)OCCCC[C@@H](C)O3)cc1	2	nt	0	-2
C/C=C/c1ccc([C@H]2[C@@H](CO)N(C(=O)C3CC3)C23CN(C(=O)NC(C)C)C3)cc1	nt	nt	0	105*
CC(=O)c1cccc(NC(=O)N2CCCC2C(=O)NC2CCCC2)c1 (stereo unspecified)	1	1	0	0
Nc1nc(CN2CCN(c3ccccc3)CC2)nc(N2CCCc3ccccc32)n1	-1	3	nt	nt
O=C(Nc1ccccc1C(=O)N1CCOCC1)c1ccc(Br)cc1	1	2	nt	nt
COc1ccc(-c2nc(CC(=O)O)cs2)cc1	-3	105*	nt	nt
CC(C)NC(=O)N1CCCCN2[C@@H](CO)[C@@H](c3ccc(Br)cc3)[C@@H]2C1	-1	-3	0	68*
C[C@@H]1CN([C@@H](C)CO)C(=O)c2cc(NC(=O)Cn3cnnn3)ccc2O[C@@H]1CN(C)Cc1ccc(C(=O)Nc2ccccc2N)cc1	3	29	0	7
C[C@H](O)C#Cc1cnc2c(c1)C(=O)N([C@H](C)CO)C[C@H](C)[C@@H](CN(C)CC1CCOCC1)O2	8	2	0	3
CNC(=O)C[C@@H]1CC[C@@H]2[C@H](COC[C@@H](O)CN2Cc2ccncc2)O1	6	-10	0	25*
Cc1ccc(NS(=O)(=O)c2ccc(C(=O)N3CCCN(C)CC3)cc2)cc1	1	nt	nt	nt
Cc1nn(Cc2ccccc2Cl)c2sc(C(=O)NCc3ccc4c(c3)OCO4)cc12	-1	126*	nt	nt
C[C@H]1CCCCO[C@H](CN(C)C(=O)CCCN(C)C)[C@@H](C)CN([C@@H](C)CO)C(=O)c2cc(NS(=O)(=O)c3ccc(F)cc3)ccc2O1	0	nt	0	56*
COc1ccc(CNC(=O)C[C@@H]2CC[C@H]3[C@@H](COc4ccc(NC(=O)C5CC5)cc4C(=O)N3C)O2)cc1	72	8	0	?
COCC(=O)N1C[C@@H](C)[C@H](OC)CN(C)C(=O)c2cc(NC(=O)c3ccc(OC)cc3)ccc2OC[C@H]1C	-1	2	1	14
CCNC(=O)C[C@@H]1CC[C@H]2[C@H](COc3ccc(NC(=O)Nc4ccc(F)cc4)cc3C(=O)N2C)O1	5	-35	0	8
C[C@@H]1CCCCO[C@H](CN(C)C(=O)Nc2ccc3c(c2)OCO3)[C@@H](C)CN([C@H](C)CO)C(=O)c2cc(NS(=O)(=O)c3ccc(Cl)cc3)ccc2O1	1	nt	0	25*
C#CCOc1c(Br)cc(/C=N\NC(=O)CN2CCOCC2)cc1OCC	-2	103*	nt	nt
COc1ccc(CN(C)C[C@H]2Oc3c(NC(=O)c4ccc(-c5nccs5)cc4)cccc3C(=O)N([C@@H](C)CO)C[C@@H]2C)cc1	-1	11	-1	22*
SMILES	Cneo AK release	C2C12 statin	Xi reactivation	DENV2 CPE rescue
CCN(CC)C(=O)c1sc(NC(=O)C(Sc2ccccc2)c2ccccc2)c(C(=O)OC(C)C)c1C (stereo unspecified)	-2	101*	nt	nt
O=C(NC[C@H]1CC[C@H]2[C@H](CN2S(=O)(=O)c2ccccc2)O1)NC1CCCCC1	nt	nt	nt	7
C[C@H](CO)N1C[C@H](C)[C@H](CN(C)C(=O)Nc2cccc3ccccc23)Oc2c(NS(=O)(=O)c3cn(C)cn3)cccc2C1=O	-1	-11	-1	10
COc1cc(OC)cc(-c2nc(N)n[nH]2)c1	3	106*	nt	nt
O=S(=O)(N[C@@H]1CC[C@H](CCn2cc(-c3ccccn3)nn2)O[C@@H]1CO)c1cccc(Cl)c1	47	12	-1	13
O=C(C[C@@H]1CC[C@@H]2[C@H](COC[C@H](O)CN2Cc2cccc(Cl)c2)O1)Nc1nccs1	0	31	0	-6
COC(=O)[C@]12CCCCC=C1N(Cc1cccc3ccccc13)C(=O)[C@H](CC(=O)N1CCSCC1)C2	nt	nt	0	32*
C[C@@H]1CCCCO[C@@H](CN(C)Cc2ccc(C(F)(F)F)cc2)[C@H](C)CN([C@@H](C)CO)C(=O)c2cc(NS(=O)(=O)c3cccs3)ccc2O1	0	72*	0	?
O=C(NC1CCC1)[C@H]1[C@H](CO)[C@H]2Cn3c(ccc(-c4ccncc4)c3=O)[C@@H]1N2CC1CC1	-1	2	1	10
CC(C)C[C@@H](COc1ccccc1)N1CCN(Cc2ccccc2)CCC1=O	nt	nt	0	28*
CNC[C@H]1OCCCC[C@H](C)Oc2ccc(NS(=O)(=O)c3cn(C)cn3)cc2C(=O)N([C@@H](C)CO)C[C@@H]1C	-1	-105	0	1
Nc1c(/C=C2/C=CC(=O)C(O)=C2)c(=O)nc2sc(CC(=O)N3CCCC3)nn12	1	0	0	6
CN1CCN(c2ccc([N+](=O)[O-])c(-n3nc(-c4ccccc4)c4ccccc4c3=O)c2)CC1	2	80*	nt	nt
COc1cc(CO)cc(I)c1O[C@H]1C=C(C(=O)NCCO)C[C@@H](NCc2ccccc2F)[C@@H]1O	-6	nt	nt	-6
CC(=O)NC[C@@H]1[C@@H](c2ccc(C3=CCCC3)cc2)[C@@H](CO)N1C(=O)NC(C)C	112*	-8	0	5
COc1ccc(NC(=O)Nc2ccc3c(c2)[C@@H]2C[C@@H](CC(=O)O)O[C@H](CO)[C@@H]2O3)cc1	nt	nt	0	11
CO[C@@H]1CN(C)C(=O)c2cc(NC(=O)C3CCCC3)ccc2OC[C@H](C)N(CCC(F)(F)F)C[C@H]1C	3	4	0	0
COc1ccccc1S(=O)(=O)N1CC[C@@H]2[C@@H](CO)Nc3ccc(Br)cc3[C@@H]21	-16	33	0	nt
